According to ChEMBL document CHEMBL3232764, “Influence of the adamantyl moiety on the activity of biphenylacrylohydroxamic acid-based HDAC inhibitors” (Eur J Med Chem, 2014):

Experiments:
Histone deacetylase 7 = target: T1, Histone deacetylase 7 (Homo sapiens, UniProt Q8WUI4); assay: Inhibition of human HDAC7 using fluorogenic tetrapeptide RHKKAc as substrate
T1 sequence (Q8WUI4 whole entry): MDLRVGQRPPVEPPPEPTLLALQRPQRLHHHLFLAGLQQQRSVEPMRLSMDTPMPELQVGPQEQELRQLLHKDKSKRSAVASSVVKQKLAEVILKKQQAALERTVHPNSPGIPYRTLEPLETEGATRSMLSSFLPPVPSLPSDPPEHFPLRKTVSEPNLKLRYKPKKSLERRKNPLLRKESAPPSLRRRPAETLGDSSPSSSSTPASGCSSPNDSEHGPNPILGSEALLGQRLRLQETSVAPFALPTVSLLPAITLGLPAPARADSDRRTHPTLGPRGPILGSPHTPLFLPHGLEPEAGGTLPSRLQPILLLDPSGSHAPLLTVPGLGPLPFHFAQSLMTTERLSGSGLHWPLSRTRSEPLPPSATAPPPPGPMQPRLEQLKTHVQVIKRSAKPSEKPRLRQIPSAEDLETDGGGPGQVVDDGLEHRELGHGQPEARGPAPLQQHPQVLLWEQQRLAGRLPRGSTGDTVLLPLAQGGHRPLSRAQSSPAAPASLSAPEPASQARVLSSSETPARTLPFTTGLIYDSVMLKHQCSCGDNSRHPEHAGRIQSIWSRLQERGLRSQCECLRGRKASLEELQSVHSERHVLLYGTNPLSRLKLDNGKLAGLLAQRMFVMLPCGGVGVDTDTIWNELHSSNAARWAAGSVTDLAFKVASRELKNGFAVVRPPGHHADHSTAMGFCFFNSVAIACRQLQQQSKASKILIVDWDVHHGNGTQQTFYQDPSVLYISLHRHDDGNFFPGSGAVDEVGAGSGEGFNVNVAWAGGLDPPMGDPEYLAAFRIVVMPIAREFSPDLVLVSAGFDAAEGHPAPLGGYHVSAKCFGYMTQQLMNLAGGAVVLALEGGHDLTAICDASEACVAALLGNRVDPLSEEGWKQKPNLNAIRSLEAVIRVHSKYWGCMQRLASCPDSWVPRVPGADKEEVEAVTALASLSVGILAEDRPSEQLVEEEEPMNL

cells = type: functional, cell-based; settings: Homo sapiens, NCI-H460, 72 h
Histone deacetylase 2 = Histone deacetylase 2 (Homo sapiens, UniProt Q92769); type: cell-based, HeLa
[1] = Cell cycle arrest in human IGROV1 cells assessed as accumulation at G2/M phase at IC80 after 24 hrs by propidium iodide staining-based flow cytometry (reference value: 13.21%); type: functional; settings: IGROV-1
Outline: (§1)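 Cell-cycle distribution in IGROV-1 cells read by flow cytometry of propidium iodide–stained cells.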

IGROV-1 = assay: Cell cycle arrest in human IGROV1 cells assessed as accumulation at G1 phase at IC80 after 24 hrs by propidium iodide staining-based flow cytometry (reference value: 49.98%); type: functional; outline: as §1

Sequence of Histone deacetylase 2 (Q92769 whole entry): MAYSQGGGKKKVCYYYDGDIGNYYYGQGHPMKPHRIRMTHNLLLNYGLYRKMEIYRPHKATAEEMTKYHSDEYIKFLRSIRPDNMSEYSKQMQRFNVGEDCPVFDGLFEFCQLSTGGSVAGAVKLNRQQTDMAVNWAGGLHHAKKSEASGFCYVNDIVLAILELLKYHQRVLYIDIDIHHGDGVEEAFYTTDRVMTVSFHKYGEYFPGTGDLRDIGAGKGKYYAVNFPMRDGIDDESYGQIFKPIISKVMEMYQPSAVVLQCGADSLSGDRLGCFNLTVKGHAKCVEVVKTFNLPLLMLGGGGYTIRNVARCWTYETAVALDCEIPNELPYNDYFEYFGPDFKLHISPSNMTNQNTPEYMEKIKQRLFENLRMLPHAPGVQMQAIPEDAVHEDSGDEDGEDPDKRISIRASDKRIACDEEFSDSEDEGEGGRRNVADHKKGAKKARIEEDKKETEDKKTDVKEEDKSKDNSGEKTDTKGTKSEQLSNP

Compound: COc1ccc(-c2ccc(/C=C/C=C/C(=O)NO)cc2)cc1
- IC50 (Histone deacetylase 7): > 100 µM

Compound: COc1ccc(-c2ccc(/C=C/C=C/C(=O)NO)cc2)cc1C12CC3CC(CC(C3)C1)C2
- IC50 (cells): 1.4 µM
- IC50 (Histone deacetylase 2): > 10 µM
- Activity [1]: 7.46%
- Activity (IGROV-1): 70.35%
